ChEMBL document CHEMBL4000151, “Potent Small Agonists of Protease Activated Receptor 2” (ACS Med Chem Lett, 2016)
Active and inactive are the calls of the source. The rule behind the calls is not given here. Non-standard residues stand in square brackets, D forms with d. Residues, ends and D or L forms follow the SMILES beside them. ξ: configuration not given here. *: point of attachment. Isoxazole(5-carbonyl) = O=C(c1ccno1)*; ξCha = NC(CC1CCCCC1)C(=O)O; ξChg = NC(C(=O)O)C1CCCCC1; Orn = NCCC[C@H](N)C(=O)O; 2Furoyl = O=C(c1ccco1)*

What was measured:
[1] = target: T1, Proteinase-activated receptor 2 (Homo sapiens, UniProt P55085); assay: Agonist activity at human PAR2 expressed in CHO cells assessed as induction of intracellular calcium release measured for 300 secs by Fluo-3 AM dye-based fluorescence assay; format: functional, cell-based
T1 sequence (P55085 whole entry): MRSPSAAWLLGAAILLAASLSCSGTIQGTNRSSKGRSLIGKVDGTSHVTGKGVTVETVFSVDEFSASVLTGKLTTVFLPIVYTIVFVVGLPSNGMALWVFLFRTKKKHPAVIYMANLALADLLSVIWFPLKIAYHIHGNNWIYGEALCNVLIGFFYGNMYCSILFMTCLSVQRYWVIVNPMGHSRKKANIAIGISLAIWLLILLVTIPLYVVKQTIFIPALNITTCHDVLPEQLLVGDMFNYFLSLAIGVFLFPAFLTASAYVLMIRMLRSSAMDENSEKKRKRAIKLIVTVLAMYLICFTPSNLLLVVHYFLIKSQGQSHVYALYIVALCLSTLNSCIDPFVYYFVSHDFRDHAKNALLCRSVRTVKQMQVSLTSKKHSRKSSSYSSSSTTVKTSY
Procedure, shortened: (§1)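 CHO cells stably expressing human PAR2 (wild-type or point mutant), or untransfected CHO cells, plated ~5 × 10^4/well overnight at 37 °C. Loaded 1 h at 37 °C with 4 μM Fluo-3 AM in HBSS with 1% FBS, then washed into HBSS with 2.5 mM probenecid and 20 mM HEPES, pH 7.4. Compound added over a concentration range.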

CHO = assay: Induction of intracellular calcium release in PAR2 deficient CHO cells at 100 uM measured for 300 secs by Fluo-3 AM dye-based fluorescence assay; format: functional, cell-based; conditions: Cricetulus griseus
Procedure, shortened: as §1, with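 “range. Ca2+ read 300 s (ex 495/em 520 nm); duplicates; normalized to calcimycin; EC50 from nonlinear regression.” for “range.”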

Plasma = assay: Metabolic stability in rat plasma at 1 uM at pH 7.4 after 4 hrs by UPLC-MS analysis; format: ADME, cell-free; conditions: pH 7.4, 4 h
Procedure, shortened: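 Compound from DMSO stock added to a 1:1 mixture of PBS and rat plasma at 37 °C, 1 μM initial. Aliquots taken at 0 to 240 min and quenched in MeCN, then centrifuged. Supernatant analysed by UPLC-MS as % of t = 0 peak area; n = 3.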

[2] = target: Proteinase-activated receptor 2 (Homo sapiens) (UniProt P55085); assay: Agonist activity at PAR2 in human PC3 cells assessed as induction of intracellular calcium release at 25 uM of first compound treatment followed by 100 uM of second compound treatment by Fluo-3 AM dye based fluorescence assay; format: functional, cell-based
[3] = target: Proteinase-activated receptor 2 (Homo sapiens) (UniProt P55085); assay: Agonist activity at PAR2 in human MDA-MB-231 cells assessed as induction of chemotaxis at 100 nM incubated for 24 hrs cells preincubated with PAR2 antibody SAM11 prior to test compound addition by transwell migration assay; format: cell-based
Procedure, shortened: (§2)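 MDA-MB-231 cells lifted non-enzymatically into serum-free L-15 with 0.1% BSA and seeded at 2.5 × 10^5/insert on collagen-coated 5 μm transwell membranes, 3 h at 37 °C. Agonist at 100 nM placed in the bottom chamber for 24 h; SAM11 anti-PAR2 antibody (1 μg/mL) preincubated 30 min where used. Migrated cells stained with crystal violet and counted; chemotactic index = agonist/random migration.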

[4] = target: Proteinase-activated receptor 2 (Homo sapiens) (UniProt P55085); assay: Agonist activity at PAR2 in human MDA-MB-231 cells assessed as induction of chemotaxis at 100 nM incubated for 24 hrs by transwell migration assay; format: cell-based; procedure, shortened: as §2

EC50 [1] [µM]	Compound	Activity (CHO)	other results
0.2	CC[C@H](C)[C@H](NC(=O)C(CC1CCCCC1)NC(=O)c1ccno1)C(=O)NCC(=O)N[C@@H](CCCNC(=N)N)C(=O)N[C@@H](CC(C)C)C(N)=O (stereo not given in full) ({Isoxazole(5-carbonyl)}-[ξCha]IGRL-NH2)	–	–
–	NC(=O)[C@@H](NC(=O)[C@H](CC1CCCCC1)NC(=O)c1ccno1)C1CCCCC1	inactive	Stability (Plasma): Stable
0.3	CC[C@H](C)[C@H](NC(=O)[C@H](CC(C)C)NC(=O)c1ccco1)C(=O)NCC(=O)N[C@@H](CCCN=C(N)N)C(=O)N[C@@H](CC(C)C)C(=O)N[C@@H](CCCN)C(N)=O (2Furoyl-LIGRL[Orn]-NH2)	–	–
–	CC[C@H](C)[C@H](NC(=O)[C@H](CC(C)C)NC(=O)c1ccco1)C(=O)NCC(=O)N[C@@H](CCCNC(=N)N)C(=O)N[C@@H](CC(C)C)C(=O)N[C@@H](CCCN)C(N)=O (2Furoyl-LIGRL[Orn]-NH2)	inactive	Activity [2]: inactive; Activity [3]: inactive; Activity [4]: Active
0.08	CC(C)C[C@H](NC(=O)[C@H](CCCNC(=N)N)NC(=O)CNC(=O)C(NC(=O)C(CC1CCCCC1)NC(=O)c1ccno1)C1CCCCC1)C(N)=O (stereo not given in full) ({Isoxazole(5-carbonyl)}-[ξCha][ξChg]GRL-NH2)	–	–

Compound	EC50 [1] [µM]	Activity (CHO)	other results
H-SLIGKV-NH2	3	–	–
